Data as given in ChEMBL document CHEMBL4373727, “Thienopyrimidinone Derivatives That Inhibit Bacterial tRNA (Guanine37-N1)-Methyltransferase (TrmD) by Restructuring the Active Site with a Tyrosine-Flipping Mechanism” (J Med Chem, 2019).
The source made the active and inactive calls. The calls are words filed in the database; no cut-off is given here.

Legend:
[1] = target: T1, tRNA (guanine-N(1)-)-methyltransferase (Pseudomonas aeruginosa (strain ATCC 15692 / DSM 22644 / CIP 104116 / JCM14847 / LMG 12228 / 1C / PRS 101 / PAO1), UniProt Q9HXQ1); experiment: Inhibition of Pseudomonas aeruginosa tRNA (guanine(37)-N1)-methyltransferase (Leu5 to Asp25 residues) expressed in Escherichia coli BL21 Rosetta (DE3) assessed as reduction in S-adenosyl-L-homocysteine production preincubated for 15 mins followed by 15 uM of tRNALeu(CAG) substrate and SAM addition and measured after 45 mins by MTase-Glo assay
T1 sequence (Q9HXQ1 whole entry): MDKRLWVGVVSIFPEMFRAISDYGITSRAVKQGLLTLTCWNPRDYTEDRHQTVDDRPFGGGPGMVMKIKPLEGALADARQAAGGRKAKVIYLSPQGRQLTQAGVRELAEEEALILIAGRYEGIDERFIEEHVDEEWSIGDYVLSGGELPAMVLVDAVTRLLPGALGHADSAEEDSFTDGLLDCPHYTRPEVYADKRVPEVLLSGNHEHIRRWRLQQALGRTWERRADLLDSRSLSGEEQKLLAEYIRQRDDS
Outline: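 tRNA competition: same MTase-Glo assay with 8 nM PaTrmD and 2 μM SAM, 15 min preincubation and 45 min reaction at 37 °C. tRNALeu(CAG) at 1.5, 4.5 or 15 μM. IC50 from dose–response curves, duplicate data points.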

[2] = target: T1, tRNA (guanine-N(1)-)-methyltransferase; experiment: Binding affinity to Pseudomonas aeruginosa tRNA (guanine(37)-N1)-methyltransferase (Leu5 to Asp25 residues) expressed in Escherichia coli BL21 (DE3) Rosetta T1R cells by surface plasmon resonance assay
Outline: (§1)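 SPR at 25 °C. His-tagged TrmD (50 μg/mL) captured on an anti-His antibody surface (about 2200 RU), with a blank reference cell. Buffer: 50 mM Tris-HCl pH 8, 150 mM NaCl, 1 mM MgCl2, 1 mM DTT, 0.05% Tween-20. Analyte in 2-fold dilutions, injected lowest to highest at 30 μL/min, 30 s contact, 240 s dissociation. KD from steady-state affinity fit.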

[3] = target: T2, tRNA (guanine-N(1)-)-methyltransferase (Mycobacterium tuberculosis (strain ATCC 25618 / H37Rv), UniProt P9WFY7); experiment: Binding affinity to full length Mycobacterium tuberculosis tRNA (guanine(37)-N1)-methyltransferase expressed in Escherichia coli BL21 (DE3) by surface plasmon resonance assay; outline: as §1
T2 sequence (P9WFY7 whole entry): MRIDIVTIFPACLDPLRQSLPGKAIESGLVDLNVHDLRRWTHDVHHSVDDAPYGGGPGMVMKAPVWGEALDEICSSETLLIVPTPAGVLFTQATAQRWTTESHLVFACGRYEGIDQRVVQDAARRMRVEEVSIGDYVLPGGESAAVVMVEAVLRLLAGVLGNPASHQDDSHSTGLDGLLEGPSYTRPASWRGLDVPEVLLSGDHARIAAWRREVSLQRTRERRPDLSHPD

[4] = target: T3, tRNA (guanine-N(1)-)-methyltransferase (Staphylococcus aureus (strain NCTC 8325 / PS 47), UniProt Q2FZ43); experiment: Binding affinity to full length Staphylococcus aureus tRNA (guanine(37)-N1)-methyltransferase expressed in Escherichia coli BL21 (DE3) by surface plasmon resonance assay; outline: as §1
T3 sequence (Q2FZ43 whole entry): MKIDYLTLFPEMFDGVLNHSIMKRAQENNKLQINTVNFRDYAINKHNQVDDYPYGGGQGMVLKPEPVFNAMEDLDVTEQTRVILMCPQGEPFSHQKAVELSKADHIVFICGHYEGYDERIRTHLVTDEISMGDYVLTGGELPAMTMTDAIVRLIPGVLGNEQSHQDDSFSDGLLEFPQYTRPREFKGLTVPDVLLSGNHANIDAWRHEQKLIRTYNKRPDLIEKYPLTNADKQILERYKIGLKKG

[5] = target: T4, tRNA (guanine-N(1)-)-methyltransferase (Pseudomonas aeruginosa (strain ATCC 15692 / DSM 22644 / CIP 104116 / JCM14847 / LMG 12228 / 1C / PRS 101 / PAO1)) (UniProt Q9HXQ1); experiment: Binding affinity to Pseudomonas aeruginosa tRNA (guanine(37)-N1)-methyltransferase (Leu5 to Asp25 residues) expressed in Escherichia coli BL21 (DE3) Rosetta T1R cells assessed as association rate constant by surface plasmon resonance assay; outline: as §1
T4 sequence (whole entry): T1 sequence (Q9HXQ1 whole entry)

[6] = target: T5, tRNA (guanine-N(1)-)-methyltransferase (Mycobacterium tuberculosis (strain ATCC 25618 / H37Rv)) (UniProt P9WFY7); experiment: Binding affinity to full length Mycobacterium tuberculosis tRNA (guanine(37)-N1)-methyltransferase expressed in Escherichia coli BL21 (DE3) assessed as association rate constant by surface plasmon resonance assay; outline: as §1
T5 sequence (whole entry): T2 sequence (P9WFY7 whole entry)

[7] = target: T6, tRNA (guanine-N(1)-)-methyltransferase (Staphylococcus aureus (strain NCTC 8325 / PS 47)) (UniProt Q2FZ43); experiment: Binding affinity to full length Staphylococcus aureus tRNA (guanine(37)-N1)-methyltransferase expressed in Escherichia coli BL21 (DE3) assessed as association rate constant by surface plasmon resonance assay; outline: as §1
T6 sequence (whole entry): T3 sequence (Q2FZ43 whole entry)

[8] = target: T4, tRNA (guanine-N(1)-)-methyltransferase (Pseudomonas aeruginosa (strain ATCC 15692 / DSM 22644 / CIP 104116 / JCM14847 / LMG 12228 / 1C / PRS 101 / PAO1)); experiment: Binding affinity to Pseudomonas aeruginosa tRNA (guanine(37)-N1)-methyltransferase (Leu5 to Asp25 residues) expressed in Escherichia coli BL21 (DE3) Rosetta T1R cells assessed as dissociation rate constant by surface plasmon resonance assay; outline: as §1
[9] = target: T5, tRNA (guanine-N(1)-)-methyltransferase (Mycobacterium tuberculosis (strain ATCC 25618 / H37Rv)); experiment: Binding affinity to full length Mycobacterium tuberculosis tRNA (guanine(37)-N1)-methyltransferase expressed in Escherichia coli BL21 (DE3) assessed as dissociation rate constant by surface plasmon resonance assay; outline: as §1
[10] = target: T6, tRNA (guanine-N(1)-)-methyltransferase (Staphylococcus aureus (strain NCTC 8325 / PS 47)); experiment: Binding affinity to full length Staphylococcus aureus tRNA (guanine(37)-N1)-methyltransferase expressed in Escherichia coli BL21 (DE3) assessed as dissociation rate constant by surface plasmon resonance assay; outline: as §1
[11] = target: T4, tRNA (guanine-N(1)-)-methyltransferase (Pseudomonas aeruginosa (strain ATCC 15692 / DSM 22644 / CIP 104116 / JCM14847 / LMG 12228 / 1C / PRS 101 / PAO1)); experiment: Binding affinity to Pseudomonas aeruginosa tRNA (guanine(37)-N1)-methyltransferase (Leu5 to Asp25 residues) expressed in Escherichia coli BL21 (DE3) Rosetta T1R cells assessed as thermal stabilization of protein by measuring change in melting temperature at 0.1 mM by SYPRO orange based thermal shift assay
Outline: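 Thermal shift: 4 μM TrmD with 5× SYPRO Orange and ligand in 50 mM Tris-HCl pH 8, 150 mM NaCl, 1 mM MgCl2, 1 mM DTT, 0.05% Tween-20. Buffer-only control. Heated from 25 to 95 °C in a real-time PCR instrument, and Tm taken as the unfolding midpoint. Ligand levels: SAH 2 mM, inhibitors 0.1 mM.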

Staphylococcus aureus = experiment: Antibacterial activity against methicillin-resistant Staphylococcus aureus ATCC 43300 at 100 uM incubated for 24 hrs; assay type: functional, organism-based
Outline: (§2)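 Single-concentration growth screen: 100 μM test compound with log-phase bacteria at about 5×10^5 cells/mL. Incubation 24 h at 37 °C. Growth read by OD600 and given as percent of untreated control. MRSA was grown in cation-adjusted Mueller–Hinton broth. M. smegmatis was grown in complete Middlebrook 7H9. Ampicillin and kanamycin served as positive controls.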

Streptococcus pneumoniae = experiment: Antibacterial activity against Streptococcus pneumoniae ATCC 49619 at 100 uM incubated for 24 hrs; assay type: functional, organism-based
Outline: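 Single 100 μM screen in MH medium with 3% defibrinated sheep blood at 37 °C under 5% CO2, ~5×10^5 cells/mL, 24 h.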

[12] = system: Mycolicibacterium smegmatis; experiment: Antibacterial activity against Mycolicibacterium smegmatis MC2 155 at 100 uM incubated for 24 hrs; assay type: functional, organism-based; outline: as §2

NC1CCN(Cc2ccc(CNC(=O)c3csc4nc[nH]c(=O)c34)cc2)CC1
IC50 [1]: 0.84 µM
Kd [2]: 0.091 µM
Kd [3]: 10.4 µM
Kd [4]: 27.5 µM
Ka [5]: 128000 M⁻¹ s⁻¹
Ka [6]: 20100 M⁻¹ s⁻¹
Ka [7]: 59900 M⁻¹ s⁻¹
Kdiss [8]: 0.0117 s⁻¹
Kdiss [9]: 0.209 s⁻¹
Kdiss [10]: 1.65 s⁻¹
ΔTm [11]: 4 to 29 °C
Activity (Staphylococcus aureus): inactive
Activity (Streptococcus pneumoniae): inactive
Activity [12]: inactive

CCCCCCCCNCc1ccc(CNC(=O)c2csc3nc[nH]c(=O)c23)cc1
IC50 [1]: 0.26 µM
Kd [2]: 0.0016 µM
Kd [3]: 0.19 µM
Kd [4]: 3.1 µM
Ka [5]: 1.35e+07 M⁻¹ s⁻¹
Ka [6]: 645000 M⁻¹ s⁻¹
Ka [7]: 2.94e+06 M⁻¹ s⁻¹
Kdiss [8]: 0.0218 s⁻¹
Kdiss [9]: 0.12 s⁻¹
Kdiss [10]: 9.15 s⁻¹
ΔTm [11]: 12 °C
Activity (Staphylococcus aureus): Active
Activity (Streptococcus pneumoniae): Active
Activity [12]: Active
